Measured values from ChEMBL document CHEMBL1148671, “Synthesis and antibacterial activity of C12 des-methyl ketolides” (2006).
In brackets after ≈: the same amount, converted by molar mass.

Columns and labels:
Type in all cases: functional
[1] = tested on: Enterococcus faecalis; test: Antibacterial activity against Enterococcus faecalis 29212 by broth microdilution method
Outline: (§1)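 In vitro activity was read as the minimum inhibitory concentration (MIC) by broth microdilution and reported in μg/mL. The S. pneumoniae panel included erythromycin-resistant strains carrying mef or erm genes. Telithromycin and clarithromycin were run as comparators in every assay.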

[2] = tested on: Haemophilus influenzae; test: Antibacterial activity against Haemophilus influenzae 49247 by broth microdilution method; outline: as §1
[3] = tested on: Streptococcus pneumoniae; test: Antibacterial activity against Streptococcus pneumoniae 49619 by broth microdilution method; outline: as §1
[4] = tested on: Staphylococcus epidermidis; test: Antibacterial activity against Staphylococcus epidermidis 14990 by broth microdilution method; outline: as §1
[5] = tested on: Staphylococcus aureus; test: Antibacterial activity against Staphylococcus aureus 33591 by broth microdilution method; outline: as §1
[6] = tested on: Haemophilus influenzae; test: Antibacterial activity against Haemophilus influenzae 2762 by broth microdilution method; outline: as §1
[7] = tested on: Streptococcus pneumoniae; test: Antibacterial activity against Streptococcus pneumoniae 297-749 by broth microdilution method; outline: as §1
[8] = tested on: Streptococcus pyogenes; test: Antibacterial activity against Streptococcus pyogenes 8668 by broth microdilution method; outline: as §1
[9] = tested on: Streptococcus pneumoniae; test: Antibacterial activity against erythromycin-resistant Streptococcus pneumoniae mef S 3427 by broth microdilution method
[10] = tested on: Streptococcus pneumoniae; test: Antibacterial activity against erythromycin-resistant Streptococcus pneumoniae mef 5654 by broth microdilution method
[11] = tested on: Streptococcus pneumoniae; test: Antibacterial activity against Streptococcus pneumoniae 280-962 by broth microdilution method; outline: as §1
[12] = tested on: Staphylococcus epidermidis; test: Antibacterial activity against Staphylococcus epidermidis f50654 by broth microdilution method; outline: as §1
[13] = tested on: Streptococcus pneumoniae; test: Antibacterial activity against erythromycin-resistant Streptococcus pneumoniae erm 6849 by broth microdilution method
[14] = tested on: Enterococcus faecalis; test: Antibacterial activity against Enterococcus faecalis bc11148-2 by broth microdilution method; outline: as §1
[15] = tested on: Staphylococcus aureus; test: Antibacterial activity against Staphylococcus aureus 29213 by broth microdilution method; details: ATCC29213; outline: as §1

SMILES | MIC [1] | MIC [2] | MIC [3] | MIC [4] | MIC [5] | MIC [6] | MIC [7] | MIC [8] | MIC [9] | MIC [10] | MIC [11] | MIC [12] | MIC [13] | MIC [14] | MIC [15]
CC[C@H]1OC(=O)[C@H](C)C(=O)[C@H](C)[C@@H](O[C@@H]2O[C@H](C)C[C@H](N(C)C)[C@H]2O)[C@](C)(OC)C[C@@H](C)C(=O)[C@H](C)[C@@H]2[C@@H]1OC(=O)N2CCCCc1cnc2ccccc2c1 | 0.1 µg/mL (≈ 0.128 µM) | 6.25 µg/mL (≈ 7.99 µM) | ≤ 0.05 µg/mL | 0.2 µg/mL (≈ 0.256 µM) | > 50 µg/mL | 1.56 µg/mL (≈ 1.99 µM) | ≤ 0.05 µg/mL | ≤ 0.05 µg/mL | 0.1 µg/mL (≈ 0.128 µM) | 0.2 µg/mL (≈ 0.256 µM) | ≤ 0.05 µg/mL | 0.4 µg/mL (≈ 0.512 µM) | 0.4 µg/mL (≈ 0.512 µM) | 12.5 µg/mL (≈ 16 µM) | 0.4 µg/mL (≈ 0.512 µM)
CC[C@H]1OC(=O)[C@H](C)C(=O)[C@H](C)[C@@H](O[C@@H]2O[C@H](C)C[C@H](N(C)C)[C@H]2O)[C@](C)(OC)C[C@@H](C)C(=O)[C@H](C)[C@@H]2[C@@H]1OC(=O)N2CCCCc1ncc(-c2ccccc2)s1 | 0.4 µg/mL (≈ 0.491 µM) | 12.5 µg/mL (≈ 15.4 µM) | ≤ 0.05 µg/mL | 0.78 µg/mL (≈ 0.958 µM) | > 50 µg/mL | 3.13 µg/mL (≈ 3.84 µM) | ≤ 0.05 µg/mL | 0.2 µg/mL (≈ 0.246 µM) | 0.1 µg/mL (≈ 0.123 µM) | 1.56 µg/mL (≈ 1.92 µM) | ≤ 0.05 µg/mL | 0.4 µg/mL (≈ 0.491 µM) | 25 µg/mL (≈ 30.7 µM) | 6.25 µg/mL (≈ 7.68 µM) | 0.78 µg/mL (≈ 0.958 µM)
CC[C@H]1OC(=O)[C@H](C)C(=O)[C@H](C)[C@@H](O[C@@H]2O[C@H](C)C[C@H](N(C)C)[C@H]2O)[C@](C)(OC)C[C@@H](C)C(=O)[C@H](C)[C@@H]2[C@@H]1OC(=O)N2CCCCn1cnc(-c2ccc(Cl)nc2)c1 | ≤ 0.05 µg/mL | 6.25 µg/mL (≈ 7.51 µM) | ≤ 0.05 µg/mL | 0.1 µg/mL (≈ 0.12 µM) | > 50 µg/mL | 1.56 µg/mL (≈ 1.87 µM) | ≤ 0.05 µg/mL | ≤ 0.05 µg/mL | 0.1 µg/mL (≈ 0.12 µM) | 0.78 µg/mL (≈ 0.937 µM) | ≤ 0.05 µg/mL | 0.2 µg/mL (≈ 0.24 µM) | 0.4 µg/mL (≈ 0.481 µM) | 0.4 µg/mL (≈ 0.481 µM) | 0.2 µg/mL (≈ 0.24 µM)
CC[C@H]1OC(=O)[C@H](C)C(=O)[C@H](C)[C@@H](O[C@@H]2O[C@H](C)C[C@H](N(C)C)[C@H]2O)[C@](C)(OC)C[C@@H](C)C(=O)[C@H](C)[C@@H]2[C@@H]1OC(=O)N2CCCC(C)(C)n1cnc2ncccc21 | ≤ 0.05 µg/mL | 6.25 µg/mL (≈ 7.81 µM) | ≤ 0.05 µg/mL | 0.1 µg/mL (≈ 0.125 µM) | > 50 µg/mL | 1.56 µg/mL (≈ 1.95 µM) | ≤ 0.05 µg/mL | ≤ 0.05 µg/mL | 0.2 µg/mL (≈ 0.25 µM) | 1.56 µg/mL (≈ 1.95 µM) | ≤ 0.05 µg/mL | 0.1 µg/mL (≈ 0.125 µM) | 6.25 µg/mL (≈ 7.81 µM) | 1.56 µg/mL (≈ 1.95 µM) | 0.2 µg/mL (≈ 0.25 µM)
CC[C@H]1OC(=O)[C@H](C)C(=O)[C@H](C)[C@@H](O[C@@H]2O[C@H](C)C[C@H](N(C)C)[C@H]2O)[C@](C)(OC)C[C@@H](C)C(=O)[C@H](C)[C@@H]2[C@@H]1OC(=O)N2CCCC(C)(C)n1cnc(-c2cccnc2)c1 | 0.1 µg/mL (≈ 0.121 µM) | 3.13 µg/mL (≈ 3.79 µM) | ≤ 0.05 µg/mL | 0.1 µg/mL (≈ 0.121 µM) | > 50 µg/mL | 1.56 µg/mL (≈ 1.89 µM) | ≤ 0.05 µg/mL | ≤ 0.05 µg/mL | 0.2 µg/mL (≈ 0.242 µM) | 1.56 µg/mL (≈ 1.89 µM) | ≤ 0.05 µg/mL | 0.1 µg/mL (≈ 0.121 µM) | 0.4 µg/mL (≈ 0.484 µM) | 1.56 µg/mL (≈ 1.89 µM) | 0.2 µg/mL (≈ 0.242 µM)
